This is a sample that favours compounds with a hit; in the whole collection about 3.1% have one here.
RBBP9 inhibitor = human RBBP9 hydrolase inhibition. O75884. recombinant RBBP9, FP-Rh probe fluorescence polarization. inhibition, % at 7.94 µM. 220,000 compounds, 0.2% hits. AID 1515;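 active = inhibition above the campaign mean of all tested compounds plus 3 SD, cut at about 14% in these data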;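 also: plate controls were DMSO wells with RBBP9 for no effect and wells lacking RBBP9 protein for full effect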
Target sequence (O75884 whole entry, looked up): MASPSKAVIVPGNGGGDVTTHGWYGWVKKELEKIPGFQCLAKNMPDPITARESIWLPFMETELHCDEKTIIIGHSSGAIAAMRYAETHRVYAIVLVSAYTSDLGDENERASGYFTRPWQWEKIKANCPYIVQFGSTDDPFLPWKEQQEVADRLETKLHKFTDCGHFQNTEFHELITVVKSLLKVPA
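Assay system: recombinant human RBBP9; Reagent: Serine-hydrolase probe FP-Rh, 375 nM pre-mixing; Doses: 7.94 µM single dose, 0.794% DMSO; Incubation: 30 min then 45 min, 25 °C; Detection: fluorescence polarization (mP), excitation 525 nm, emission 598 nm; Evaluation: percent inhibition from mP, scaled between DMSO and no-protein wells.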
ABHD5 PLIN5 PPI = inhibitors of human ABHD5-perilipin-5 interaction. Q00G26+Q8WTS1. Split G. princeps luciferase complementation, luminescence, 4 h. inhibition, % at 4 µM. 360,000 compounds, 0.78% hits. AID 602281;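 active = inhibition above the mean inhibition across every tested compound plus 3 SD, cut at about 22% in these data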;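 also: 0% = DMSO only wells and the 100% control is not disclosed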
MBD2 DNA inh = MBD2-methylated oligo binding inhibition; Q9UBB5; TR-FRET, MBD2 binding to methylated oligonucleotide; inhibition, % at 4.4 µM; 370,000 compounds, 0.31% hits; AID 686964; in the data active = inhibition above about 13%
LEDGF integ inh = blocks HIV-1 LEDGF/p75-dependent DNA integration. TR-FRET IN-LEDGF/p75 DNA integration, Eu/Cy5. inhibition, % at 3.7 µM. 370,000 compounds, 0.64% hits. AID 743269;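 active = inhibition above the screen-wide mean plus 3 SD, cut at about 13% in these data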;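 also: signal is the Cy5 over europium emission ratio at 671 and 618 nm; 0% = plate median of compound wells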
PRMT1 inh = inhibitors of human PRMT1 | Q99873 | recombinant PRMT1, activity-based probe fluorescence polarization | inhibition, % at 2.79 µM | 370,000 compounds, 1.3% hits | AID 652257;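 active = inhibition above about 21% made by adding two undisclosed values, limit read from the data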
Target sequence (Q99873 whole entry, looked up): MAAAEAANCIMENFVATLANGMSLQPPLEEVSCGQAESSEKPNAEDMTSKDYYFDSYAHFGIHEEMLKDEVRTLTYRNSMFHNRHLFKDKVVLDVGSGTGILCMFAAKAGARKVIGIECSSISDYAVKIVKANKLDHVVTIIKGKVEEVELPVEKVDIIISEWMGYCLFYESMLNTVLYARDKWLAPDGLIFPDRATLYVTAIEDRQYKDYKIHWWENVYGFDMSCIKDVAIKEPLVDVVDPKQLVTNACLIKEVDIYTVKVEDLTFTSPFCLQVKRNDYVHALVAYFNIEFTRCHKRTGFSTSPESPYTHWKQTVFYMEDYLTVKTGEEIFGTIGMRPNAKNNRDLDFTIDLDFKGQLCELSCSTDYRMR
UHRF1 MBD2 ctr = human UHRF1 methylated DNA binding inhibitors. Q96T88. inhibition, % at 4.4 µM. UHRF1 binding to methylated oligo, TR-FRET. 370,000 compounds, 0.75% hits; in the data active = inhibition above about 21%;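 also: UHRF1 SRA domain binding a hemimethylated CpG hairpin DNA probe; 0% = median of test compound wells and 100% = reference inhibitor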
RBBP9 confirm = confirmation of human RBBP9 inhibitors. shares compounds with RBBP9 inhibitor. recombinant RBBP9, FP-Rh probe fluorescence polarization. inhibition, % at 7.94 µM. 410 compounds, 36% hits. AID 1537;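 active = inhibition above the hit cutoff derived for the primary screen, cut at about 15% in these data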;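 also: 0% = RBBP9 with DMSO and 100% = wells lacking RBBP9 protein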
Active calls of the source: *; . = no result given.

SMILES | RBBP9 inhibitor | ABHD5 PLIN5 PPI | MBD2 DNA inh | LEDGF integ inh | PRMT1 inh | UHRF1 MBD2 ctr | RBBP9 confirm
Cc1ccc(S(=O)(=O)N(C)c2ccccc2)cc1 | 14* | -1 | 3 | 4 | 1 | 2 | -11
Cc1noc(C)c1S(=O)(=O)Nc1ccc(C(=O)N2CCC(C)CC2)cc1 | 18* | . | . | . | . | . | 7
CCC(NC(=O)C1CCCN(c2ncccn2)C1)c1ccccc1 (configuration not stated) | . | . | 2 | 1 | -1 | 1 | .
COC(=O)CCCC1=CC2=CC(=O)C(C)(OC(=O)c3cccs3)C(=O)C2=CN1Cc1ccccc1 (configuration not stated) | . | -9 | -7 | 1 | 7 | -3 | .
CCSc1nc2ccccc2n1CC(N)=O | -8 | -3 | -1 | 2 | -1 | 4 | .
CC1=C[C@@H]2[C@H]3C(=O)N(Cc4ccccc4)C(=O)[C@H]3[C@@H]1[C@@H]1O[C@@]3(C(=O)N(C)c4ccccc43)C3=C(CCCC3=O)N21 | . | . | 0 | 3 | -4 | 1 | .
CC1(C)NC(=O)NC2(C)NC(=O)NC(C)(C)C12 (configuration not stated) | 20* | 3 | 0 | 3 | 0 | 1 | 11
CC(=O)c1c(C(C)=O)c(C)n(-c2cccc3cccnc23)c1C | 29* | 2 | 4 | -1 | 1 | -1 | 4
Cc1cc(O)ccc1Nc1nc2ccccc2nc1Nc1ccc(O)cc1C | 21* | 16 | -5 | -1 | 11 | -3 | 11
O=C1C(NS(=O)(=O)c2ccc(Br)cc2)=C(N2CCCCC2)C(=O)c2ccccc21 | . | -13 | -8 | -5 | 3 | -7 | .
COc1ccc2c(c1)N[C@@](CCN1C(=O)c3ccccc3C1=O)(c1[nH]c3ccccc3c1CCN1C(=O)c3ccccc3C1=O)C2=O | . | . | 0 | -5 | 6 | 14 | .
COC(=O)COc1ccc2c(=O)c(-c3ccccc3OC)coc2c1 | 19* | -2 | -5 | -2 | 1 | 0 | 7
Cc1ccc(C2=C(O)C(=O)C(c3ccc(C)cc3)=C(O)C2=O)cc1 | . | 5 | -5 | 1 | 3 | -2 | .
Cc1ccc(NC(=O)[C@@H]2CC(=O)O[C@@H]2c2ccccc2)cc1C | . | . | 3 | -3 | 4 | -2 | .
Cc1cccc(Cn2cc(COC(=O)N(C)Cc3ccccc3)nn2)c1 | . | . | 5 | -3 | 4 | 2 | .
CC(C)=CC(=O)NCC1CCN(C(=O)C(=O)c2cc3ccccc3o2)CC1 | . | . | 0 | 1 | 1 | -1 | .
CC(C)C[C@@H](CN1CCCC1CN1C(=S)NC[C@@H]1Cc1ccccc1)N1C[C@H](Cc2ccccc2)N(CC2CCCCC2)C1=S (some centres not stated) | . | -3 | -9 | 3 | 0 | -2 | .
O=C(CN1CCNCC1)Nc1ccc(Oc2ccccc2)cc1 | 15* | -1 | 1 | -3 | -3 | 0 | 24*
CN(CCOC(=O)CCCc1ccccc1)C1CN(Cc2cn(Cc3ccccc3F)nn2)S(=O)(=O)C1 (configuration not stated) | . | . | 2 | 0 | 1 | 7 | .
CCOC(=O)c1c(C)n(C)c2cc(Br)c(O)c(O)c12 | 17* | 4 | -18 | 7 | 14 | -8 | 31*
Cc1cc2nc3ccc(=[N+](C)C)cc-3sc2cc1N | 8 | 9 | . | . | . | . | .
Cc1nc2cc(NC(=O)N(C)c3ccc4ccccc4c3)ccc2o1 | 16* | -26 | -11 | 11 | 21 | -5 | 5
C/C(Cc1ccccc1)=N\NC(=O)CNC(=O)c1cccc(Cl)c1 | 21* | 2 | -1 | -4 | -1 | 2 | -3
COC(=O)c1ccccc1-c1ccc(C(c2c(C)[nH][nH]c2=O)c2c(C)[nH][nH]c2=O)o1 | 6 | -39 | 0 | 12 | 3 | 13 | .
c1ccc(-n2nnc3ccccc32)cc1 | . | 4 | 2 | 2 | -2 | -1 | .
SMILES | RBBP9 inhibitor | ABHD5 PLIN5 PPI | MBD2 DNA inh | LEDGF integ inh | PRMT1 inh | UHRF1 MBD2 ctr | RBBP9 confirm
CS(=O)(=O)N1CCC(C(=O)NCC2COc3ccccc3O2)CC1 (configuration not stated) | . | . | -5 | 1 | 0 | -1 | .
Cc1noc(C)c1S(=O)(=O)N1CCCc2nc(-c3ccccc3)ccc21 | . | . | 1 | 1 | 4 | -1 | .
CCOc1ccccc1NC(=O)CSc1nnc2ccc(-c3cccnc3)nn12 | 15* | -2 | -5 | 4 | -9 | -3 | 9
O=C(O)/C=C/C(=O)Nc1ccc(OC(F)(F)F)cc1 | -9 | 3 | -3 | 0 | 1 | -1 | .
O=C(/C=N/O)Nc1ccc2sc3ccccc3c2c1 | 53* | 1 | -1 | 0 | -3 | 0 | 72*
CN[C@H]1C[C@H]2c3[nH]c4c(-c5ccccc5)cccc4c3CCN2C[C@H]1[C@H](C)O | . | . | -7 | 9 | -5 | -5 | .
COc1cccc(/C=N/n2c(COc3ccccc3)n[nH]c2=S)c1O | . | -5 | 4 | -4 | -1 | 0 | .
CCC[C@H]1[C@@H](OC(=O)NCc2cccc(Cl)c2)CC[C@@]23CCCN2C(=O)CCC[C@@H]13 | . | . | -1 | 4 | -3 | -4 | .
CCn1c(SCC(=O)c2ccccc2)nnc1-c1cccnc1 | 15* | -8 | -4 | 1 | -5 | -2 | 5
COc1ccc(NC(=S)NCc2ccco2)c(OC)c1 | 17* | 2 | -5 | 0 | -5 | -2 | 9
CN(CCOC(=O)c1cc2ccccc2o1)C1CN(Cc2cn(Cc3ccccc3C(F)(F)F)nn2)S(=O)(=O)C1 (configuration not stated) | . | . | 12 | -2 | 6 | 10 | .
CS(=O)(=O)c1ccc2nc(N)sc2c1 | -6 | 1 | 1 | -2 | 0 | -2 | .
CCCS(=O)(=O)Nc1ccc2cn[nH]c2c1 | 17* | 2 | -4 | -9 | 0 | 3 | -1
Cc1cccc(OC[C@@H](O)CN2CCC(C(O)(c3ccccc3)c3ccccc3)CC2)c1 | . | . | -2 | -4 | 6 | 1 | .
Cc1c(O)ccc(C(=O)CN2CCN(Cc3ccc4c(c3)OCO4)CC2)c1O | 68* | 0 | 1 | -6 | 4 | 4 | 8
O=C(CC1Nc2cccc3cccc(c23)NC1=O)Nc1ccccc1 (configuration not stated) | 16* | 0 | -6 | 7 | 10 | -8 | 12
COc1ccc(-n2nnc3c(=O)n(C/C=C/c4ccccc4)cnc32)cc1 | 15* | 5 | -6 | 2 | -2 | -2 | 10
O=Nc1c(O)[nH]c2ccc(Cl)cc12 | 15* | -4 | 1 | -8 | 5 | 0 | 29*
COc1cc(/C=N/Nc2ccc(F)cc2F)cc(OC)c1O | 17* | 4 | -7 | 1 | 5 | -2 | 53*
CCCCNC(=O)c1c(C)cc(=O)oc1C | 16* | -3 | 3 | 1 | -3 | -6 | -2
CCCOc1ccc(/C=N/NC(=O)CSc2ccccn2)cc1OC | 17* | 8 | -3 | -8 | 4 | -2 | 9
C=CCN1C(=O)[C@@H](CC(=O)NCC2CCCCC2)[C@]2(C(=O)OCC)CCCCC/C=C/12 | . | . | -2 | 3 | -3 | -3 | .
Cc1cnc([N+](=O)[O-])n1CCOC(=O)NC(=O)c1ccccc1Cl | 14* | 3 | 3 | 2 | -4 | -1 | 8
